Test results from ChEMBL document CHEMBL1147181, “Glutamine vinyl ester proteasome inhibitors selective for trypsin-like (beta2) subunit” (Eur J Med Chem, 2007).

Experiments:
[1] = organism: Homo sapiens; test: Stability in human plasma after 6 hrs
[2] = Inhibition of peptidylglutamyl-peptide hydrolyzing-like activity of 20S proteasome in lymphoblastoid cells after 30 mins; type: cell-based, Homo sapiens
Method in brief: (§1)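 Proteasome partially purified from lymphoblastoid cell lines, then affinity-purified (anti-α-subunit mAb) and dialyzed against 25 mM Tris-HCl pH 7.5; protein by BCA. Enzyme untreated or pretreated with 0.001–10 test compound, then incubated with subsite-specific fluorogenic substrate 30 min at 37 °C in activity buffer; fluorescence ex 360/em 465 nm. IC50 from fit of percent control vs concentration, Y=100/(1+(X/IC50))^A.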

[3] = Inhibition of chymotrypsin-like activity of 20S proteasome in lymphoblastoid cells after 30 mins; type: cell-based, Homo sapiens
Method in brief: as §1

[4] = Inhibition of trypsin-like activity of 20S proteasome in lymphoblastoid cells after 30 mins; type: cell-based, Homo sapiens
Method in brief: as §1

Row | Compound | half-life [1] | IC50 [2] | IC50 [3] | IC50 [4]
1 | CCOC(=O)/C=C/[C@H](CCC(N)=O)NC(=O)[C@@H]1Cc2ccccc2CN1C(=O)[C@@H](NC(=O)c1cccc(O)c1C)C(C)C | > 6 h | > 10 µM | > 10 µM | 2.34 µM
2 | CCOC(=O)/C=C/[C@H](CC(C)C)NC(=O)[C@H](CO)NC(=O)[C@@H]1Cc2ccccc2CN1C(=O)c1cccc(O)c1C | > 6 h | > 10 µM | 7.36 µM | 0.098 µM
3 | CCOC(=O)/C=C/[C@H](CC(C)C)NC(=O)[C@@H]1Cc2ccccc2CN1C(=O)[C@@H](NC(=O)c1cccc(O)c1C)C(C)C | > 6 h | > 10 µM | > 10 µM | 8.51 µM
4 | CCOC(=O)/C=C/[C@H](CCC(N)=O)NC(=O)[C@H](CO)NC(=O)[C@@H]1Cc2ccccc2CN1C(=O)c1cccc(O)c1C | > 6 h | > 10 µM | > 10 µM | 0.349 µM
5 | CCOC(=O)/C=C/[C@H](CC(C)C)NC(=O)[C@H](CC(C)C)NC(=O)[C@@H]1Cc2ccccc2CN1C(=O)c1cccc(O)c1C | > 6 h | > 10 µM | 6.89 µM | 0.157 µM

Continued, values first:

Row | half-life [1] | IC50 [2] | IC50 [3] | IC50 [4] | Compound
6 | > 6 h | > 10 µM | > 10 µM | 0.033 µM | CCOC(=O)/C=C/[C@H](CC(C)C)NC(=O)[C@H](CO)NC(=O)[C@@H](NC(=O)c1cccc(O)c1C)C(C)C
7 | > 6 h | > 10 µM | > 10 µM | > 10 µM | CCOC(=O)/C=C/[C@H](CC(C)C)NC(=O)[C@@H]1Cc2ccccc2CN1C(=O)[C@H](CC(C)C)NC(=O)c1cccc(O)c1C
8 | > 6 h | > 10 µM | 8.41 µM | 0.145 µM | CCOC(=O)/C=C/[C@H](CCC(N)=O)NC(=O)[C@H](CC(C)C)NC(=O)[C@H](CC(C)C)NC(=O)c1cccc(O)c1C
9 | > 6 h | > 10 µM | > 10 µM | 0.056 µM | CCOC(=O)/C=C/[C@H](CCC(N)=O)NC(=O)[C@H](CO)NC(=O)[C@@H](NC(=O)c1cccc(O)c1C)C(C)C
10 | > 6 h | > 10 µM | > 10 µM | 5.89 µM | CCOC(=O)/C=C/[C@H](CCC(N)=O)NC(=O)[C@@H]1Cc2ccccc2CN1C(=O)[C@H](CC(C)C)NC(=O)c1cccc(O)c1C
11 | > 6 h | > 10 µM | > 10 µM | 0.435 µM | CCOC(=O)/C=C/[C@H](CCC(N)=O)NC(=O)[C@H](CC(C)C)NC(=O)[C@@H]1Cc2ccccc2CN1C(=O)c1cccc(O)c1C
